Active and inactive are the calls of the source. The rule behind the calls is not given here.
Tests used:
UACC-257 = test: Cytotoxicity against human UACC257 cells after 48 hrs by SRB assay; assay type: functional; conditions: UACC-257, 48 h
Outline: (§1)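 Screened by the NCI Developmental Therapeutics Program in dose-response format. GI50 was determined by the sulforhodamine B protocol.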

SK-MEL-28 = test: Cytotoxicity against human SK-MEL-28 cells after 48 hrs by SRB assay; assay type: functional; conditions: SK-MEL-28, 48 h; outline: as §1
SF-539 = test: Cytotoxicity against human SF539 cells after 48 hrs by SRB assay; assay type: functional; conditions: SF-539, 48 h; outline: as §1
KM12 = test: Cytotoxicity against human KM12 cells after 48 hrs by SRB assay; assay type: functional; conditions: KM12, 48 h; outline: as §1
Malme-3M = test: Cytotoxicity against human MALME-3M cells after 48 hrs by SRB assay; assay type: functional; outline: as §1
HepG2 [1] = test: Cytotoxicity against human HepG2 cells assessed as cellular growth at 50 uM incubated for 1 hr prior to TNF alpha stimulation measured after 48 hrs by SRB assay; assay type: functional
Outline: (§2)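 HepG2 cells in DMEM with 10% FBS and penicillin/streptomycin were allowed to adhere 24 h, and a T0 plate was fixed. Compound was given for 1 h at 37 °C, with or without 20 ng/ml TNFα, then 48 h more. Cells were stained with 0.4% SRB for 30 min at RT, washed in 1% acetic acid, and solubilized in 10 mM Tris. OD read at 515 nm; one-way ANOVA.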

[2] = Cytotoxicity against human NCI-ADR-RES cells after 48 hrs by SRB assay; assay type: functional; outline: as §1
HCT-116 = test: Cytotoxicity against human HCT116 cells after 48 hrs by SRB assay; assay type: functional; conditions: HCT-116, 48 h; outline: as §1
SN12C = test: Cytotoxicity against human SN12C cells after 48 hrs by SRB assay; assay type: functional; outline: as §1
PC-3 = test: Cytotoxicity against human PC3 cells after 48 hrs by SRB assay; assay type: functional; conditions: PC-3, 48 h; outline: as §1
U-251 = test: Cytotoxicity against human U251 cells after 48 hrs by SRB assay; assay type: functional; conditions: U-251, 48 h; outline: as §1
DU-145 = test: Cytotoxicity against human DU145 cells after 48 hrs by SRB assay; assay type: functional; conditions: DU-145, 48 h; outline: as §1
OVCAR-3 = test: Cytotoxicity against human OVCAR3 cells after 48 hrs by SRB assay; assay type: functional; conditions: OVCAR-3, 48 h; outline: as §1
OVCAR-4 = test: Cytotoxicity against human OVCAR4 cells after 48 hrs by SRB assay; assay type: functional; conditions: OVCAR-4, 48 h; outline: as §1
786-0 = test: Cytotoxicity against human 786-0 cells after 48 hrs by SRB assay; assay type: functional; conditions: 786-0, 48 h; outline: as §1
Hs-578T = test: Cytotoxicity against human Hs578T cells after 48 hrs by SRB assay; assay type: functional; outline: as §1
HepG2 [3] = test: Cytotoxicity against human HepG2 cells assessed as cellular growth at 50 uM after 48 hrs by SRB assay in absence of TNFalpha; assay type: functional; outline: as §2
SF-268 = test: Cytotoxicity against human SF268 cells after 48 hrs by SRB assay; assay type: functional; conditions: SF-268, 48 h; outline: as §1
TK-10 = test: Cytotoxicity against human TK10 cells after 48 hrs by SRB assay; assay type: functional; conditions: TK-10, 48 h; outline: as §1
SNB-19 = test: Cytotoxicity against human SNB19 cells after 48 hrs by SRB assay; assay type: functional; conditions: SNB-19, 48 h; outline: as §1
SF-295 = test: Cytotoxicity against human SF295 cells after 48 hrs by SRB assay; assay type: functional; conditions: SF-295, 48 h; outline: as §1
CAKI-1 = test: Cytotoxicity against human Caki1 cells after 48 hrs by SRB assay; assay type: functional; conditions: CAKI-1, 48 h; outline: as §1
HepG2 [4] = test: Inhibition of TNFalpha-induced NFkappaB (unknown origin)-dependent transcriptional activity expressed in human HepG2 cells at 1 uM incubated for 1 hr prior to TNFalpha induction measured after 6 hrs by dual-luciferase reporter gene assay; assay type: cell-based
Outline: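 HepG2 cells in DMEM with 10% FBS were lipofectamine-transfected with 10 ng/well pGL4.32 NF-κB-Luc plus Renilla control. Compound in DMSO was given in fresh medium for 1 h at 37 °C, then TNFα (final 20 ng/ml) for 6 h. Cells were lysed in passive lysis buffer. Firefly light units were normalized to Renilla; one-way ANOVA.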

T47D = test: Cytotoxicity against human T47D cells after 48 hrs by SRB assay; assay type: functional; outline: as §1
MDA-MB-435 = test: Cytotoxicity against human MDA-MB-435 cells after 48 hrs by SRB assay; assay type: functional; conditions: MDA-MB-435, 48 h; outline: as §1
BT-549 = test: Cytotoxicity against human BT549 cells after 48 hrs by SRB assay; assay type: functional; conditions: BT-549, 48 h; outline: as §1
OVCAR-8 = test: Cytotoxicity against human OVCAR8 cells after 48 hrs by SRB assay; assay type: functional; conditions: OVCAR-8, 48 h; outline: as §1
MDA-MB-231 = test: Cytotoxicity against human MDA-MB-231 cells after 48 hrs by SRB assay; assay type: functional; conditions: MDA-MB-231, 48 h; outline: as §1
SK-MEL-2 = test: Cytotoxicity against human SK-MEL-2 cells after 48 hrs by SRB assay; assay type: functional; conditions: SK-MEL-2, 48 h; outline: as §1
HCC 2998 = test: Cytotoxicity against human HCC2998 cells after 48 hrs by SRB assay; assay type: functional; conditions: HCC 2998, 48 h; outline: as §1
HCT-15 = test: Cytotoxicity against human HCT15 cells after 48 hrs by SRB assay; assay type: functional; conditions: HCT-15, 48 h; outline: as §1
RXF 393 = test: Cytotoxicity against human RXF393 cells after 48 hrs by SRB assay; assay type: functional; conditions: RXF 393, 48 h; outline: as §1
SNB-75 = test: Cytotoxicity against human SNB75 cells after 48 hrs by SRB assay; assay type: functional; conditions: SNB-75, 48 h; outline: as §1
SW-620 = test: Cytotoxicity against human SW620 cells after 48 hrs by SRB assay; assay type: functional; conditions: SW-620, 48 h; outline: as §1
IGROV-1 = test: Cytotoxicity against human IGROV1 cells after 48 hrs by SRB assay; assay type: functional; conditions: IGROV-1, 48 h; outline: as §1
COLO 205 = test: Cytotoxicity against human COLO205 cells after 48 hrs by SRB assay; assay type: functional; conditions: COLO 205, 48 h; outline: as §1
LOX IMVI = test: Cytotoxicity against human LOXIMVI cells after 48 hrs by SRB assay; assay type: functional; outline: as §1
UO-31 = test: Cytotoxicity against human UO31 cells after 48 hrs by SRB assay; assay type: functional; conditions: UO-31, 48 h; outline: as §1
M14 = test: Cytotoxicity against human M14 cells after 48 hrs by SRB assay; assay type: functional; conditions: M14, 48 h; outline: as §1
MCF7 = test: Cytotoxicity against human MCF7 cells after 48 hrs by SRB assay; assay type: functional; conditions: MCF7, 48 h; outline: as §1
UACC-62 = test: Cytotoxicity against human UACC62 cells after 48 hrs by SRB assay; assay type: functional; conditions: UACC-62, 48 h; outline: as §1
A498 = test: Cytotoxicity against human A498 cells after 48 hrs by SRB assay; assay type: functional; conditions: A498, 48 h; outline: as §1
[5] = Cytotoxicity against human SKOC3 cells after 48 hrs by SRB assay; assay type: functional; conditions: SKOC3, 48 h; outline: as §1

SMILES: c1ccc2c(NCCc3c[nH]c4ccccc34)ncnc2c1
- GI50 (UACC-257): 9.8 µM
- GI50 (SK-MEL-28): 25.1 µM
- GI50 (SF-539): 39.8 µM
- GI50 (KM12): 19.1 µM
- GI50 (Malme-3M): 29.5 µM
- Activity (HepG2 [1]): -30%
- GI50 [2]: 5.6 µM
- GI50 (HCT-116): 6.3 µM
- GI50 (SN12C): 30.2 µM
- GI50 (PC-3): 19.5 µM
- GI50 (U-251): 30.9 µM
- GI50 (DU-145): 27.5 µM
- GI50 (OVCAR-3): 19.1 µM
- GI50 (OVCAR-4): 1.5 µM
- GI50 (786-0): 33.9 µM
- GI50 (Hs-578T): 60.3 µM
- Activity (HepG2 [3]): -22.3%
- GI50 (SF-268): 34.7 µM
- GI50 (TK-10): 20.4 µM
- GI50 (SNB-19): 50.1 µM
- GI50 (SF-295): 3.5 µM
- GI50 (CAKI-1): 2.2 µM
- inhibition (HepG2 [4]): Active
- GI50 (T47D): 12 µM
- GI50 (MDA-MB-435): 10.2 µM
- GI50 (BT-549): 12.3 µM
- GI50 (OVCAR-8): 5.5 µM
- GI50 (MDA-MB-231): 21.9 µM
- GI50 (SK-MEL-2): 30.9 µM
- GI50 (HCC 2998): 26.3 µM
- GI50 (HCT-15): 24 µM
- GI50 (RXF 393): 30.9 µM
- GI50 (SNB-75): 22.9 µM
- GI50 (SW-620): 41.7 µM
- GI50 (IGROV-1): 14.1 µM
- GI50 (COLO 205): 28.2 µM
- GI50 (LOX IMVI): 15.5 µM
- GI50 (UO-31): 14.5 µM
- GI50 (M14): 24.6 µM
- GI50 (MCF7): 11.2 µM
- GI50 (UACC-62): 14.1 µM
- GI50 (A498): 2.8 µM
- GI50 [5]: 58.9 µM

SMILES: c1ccc2c(NCCc3ccc4c(c3)OCO4)ncnc2c1
- Activity (HepG2 [1]): -28.1%
- Activity (HepG2 [3]): -20.1%
- inhibition (HepG2 [4]): Active

SMILES: Oc1ccc(Br)cc1CN1CCN(c2ncnc3ccccc23)CC1
- Activity (HepG2 [1]): -29.9%
- Activity (HepG2 [3]): -22%
- inhibition (HepG2 [4]): Active

SMILES: c1ccc(CN2CCN(c3ncnc4ccccc34)CC2)cc1
- Activity (HepG2 [1]): -17.6%
- Activity (HepG2 [3]): -16.7%
- inhibition (HepG2 [4]): Active

SMILES: c1ccc(CN2CCN(c3nc(-c4ccccc4)nc4ccccc34)CC2)cc1
- Activity (HepG2 [1]): 13.7%
- Activity (HepG2 [3]): 30.7%
- inhibition (HepG2 [4]): Active

SMILES: Oc1ccccc1CN1CCN(c2nc(-c3ccccc3)nc3ccccc23)CC1
- Activity (HepG2 [1]): 13%
- Activity (HepG2 [3]): 14.6%
- inhibition (HepG2 [4]): Active

SMILES: Oc1ccccc1CN1CCN(c2ncnc3ccccc23)CC1
- Activity (HepG2 [1]): -26%
- Activity (HepG2 [3]): -21.7%
- inhibition (HepG2 [4]): Active

Reference: ChEMBL document CHEMBL2311328, “Molecular docking and synthesis of novel quinazoline analogues as inhibitors of transcription factors NF-κB activation and their anti-cancer activities” (2013)
